Source: ChEMBL document CHEMBL1122953, “Synthesis and antiarrhythmic and parasympatholytic properties of substituted phenols. 3. Modifications to the linkage region (region 3)” (1985)
The source made the active and inactive calls. No cut-off for these calls is given here.

Legend:
Cavia porcellus = species on record: Cavia porcellus; assay: Parasympatholytic activity and the % inhibition of guinea pig ileum contractile force at 4 mg/L of base was reported.; type: functional
How it was run: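 Isolated guinea pig ileum, electrically stimulated so contraction comes from acetylcholine released by postganglionic parasympathetic nerves. After about 60 min equilibration, tension was measured just before and during the steady-state response to drug at 4 mg/L. Result is % inhibition of contractile force.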

Canis familiaris [1] = species on record: Canis familiaris; assay: Antiarrhythmic activity estimated by using the ouabain intoxicated dog model and the active dose of base in ouabain dog was reported.; type: functional, Canis lupus familiaris, Heart
How it was run: (§1)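 Dogs; ECG lead II recorded. Ouabain given iv as boluses of 40 µg/kg, then 20 µg/kg 30 min later, then 10 µg/kg every 15 min until a stable ventricular arrhythmia (>95% ectopic ventricular complexes) persisted 15 min. Test drug infused iv at 0.5 mg/kg per min until normal sinus rhythm held at least 10 min. Active dose is the mean of experiments ± SEM.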

Canis familiaris [2] = assay: Antiarrhythmic activity estimated by using the ouabain intoxicated dog model and the active dose of base in ouabain dog was reported. at a dose of 10 mg/kg; Not effective; type: functional, organism-based; design: dose 10 mg/kg; conditions: Canis lupus familiaris, Heart; how it was run: as §1
Canis familiaris [3] = species on record: Canis familiaris; assay: Antiarrhythmic activity estimated by using the ouabain intoxicated dog model and the active dose of base in ouabain dog was reported; Not effective; type: functional, organism-based; conditions: Canis lupus familiaris; Heart; how it was run: as §1
Canis familiaris [4] = species on record: Canis familiaris; assay: Dose at which ouabain dog failed to produce normal sinus rhythm; type: functional, Canis lupus familiaris; how it was run: as §1
Canis familiaris [5] = assay: Antiarrhythmic activity estimated by using the ouabain intoxicated dog model and the active dose of base in ouabain dog was reported at a dose of 20 mg/kg; Not effective; type: functional, organism-based; design: dose 20 mg/kg; conditions: Canis lupus familiaris, Heart; how it was run: as §1
Canis familiaris [6] = species on record: Canis familiaris; assay: Dose at which ouabain dog caused ventricular flutter; type: functional, Canis lupus familiaris, Heart; how it was run: as §1

SMILES | Inhibition (Cavia porcellus) | Dose (Canis familiaris [1]) | further results
CCN(CC)CCNC(=O)c1ccc(N)cc1.Cl [PROCAINAMIDE HYDROCHLORIDE] | 0% | 29 mg/kg | 
Cl.Oc1c(CN2CCCC2)cc(OCc2ccccc2)cc1CN1CCCC1 | 62% | 2 mg/kg | 
O=C(Nc1cc(CN2CCCC2)c(O)c(CN2CCCC2)c1)c1ccccc1 |  | 3.4 mg/kg | 
O=C(c1cc(CN2CCCC2)c(O)c(CN2CCCC2)c1)c1cc(CN2CCCC2)c(O)c(CN2CCCC2)c1 |  |  | DOSE (Canis familiaris [2]): inactive
CN(C(=O)c1ccccc1)c1cc(CN2CCCC2)c(O)c(CN2CCCC2)c1 | 5% | 16.2 mg/kg | 
Cl.Oc1c(CN2CCCC2)cc(Cc2ccccc2)cc1CN1CCCC1 | 14.3% |  | DOSE (Canis familiaris [3]): inactive
O=S(=O)(Nc1cc(CN2CCCC2)c(O)c(CN2CCCC2)c1)c1ccccc1 |  | 10 mg/kg | 
Cc1ccccc1NC(=O)c1cc(CN2CCCC2)c(O)c(CN2CCCC2)c1 |  | 2.9 mg/kg | 
O=C(Nc1cc(CN2CCOCC2)c(O)c(CN2CCOCC2)c1)c1ccccc1 |  | 16.5 mg/kg | 
Oc1c(CN2CCCC2)cc(Nc2ccccc2)cc1CN1CCCC1 |  | 5 mg/kg | Dose (Canis familiaris [4]): 17.5 mg/kg
O=C(Nc1ccccc1)c1cc(CN2CCCC2)c(O)c(CN2CCCC2)c1 | 31% | 2.8 mg/kg | 
Oc1c(CN2CCCC2)cc(Nc2ncnc3ccccc23)cc1CN1CCCC1 [CHANGROLIN] | 43% | 5.5 mg/kg | 
O=C(Nc1nccs1)c1cc(CN2CCCC2)c(O)c(CN2CCCC2)c1 |  |  | DOSE (Canis familiaris [5]): inactive
CC(C)N(CCC(C(N)=O)(c1ccccc1)c1ccccn1)C(C)C (configuration not stated) [DISOPYRAMIDE] | 81% | 4.4 mg/kg | 
C=C[C@H]1CN2CC[C@H]1C[C@@H]2[C@@H](O)c1ccnc2ccc(OC)cc12 [QUINIDINE] | 62% | 10.5 mg/kg | 
COc1ccc(C(=O)c2cc(CN3CCCC3)c(O)c(CN3CCCC3)c2)cc1 | 12% | 4.5 mg/kg | 
O=C(c1ccc(Cl)cc1)c1cc(CN2CCCC2)c(O)c(CN2CCCC2)c1 |  | 4.8 mg/kg | 
O=C(Nc1cc(CN2CCCCC2)c(O)c(CN2CCCCC2)c1)c1ccccc1 | 33% | 3 mg/kg | 
O=C(c1ccccc1)c1cc(CN2CCCC2)c(O)c(CN2CCCC2)c1 | 9% | 2.4 mg/kg | 
Cc1cccc(C)c1C(=O)Nc1cc(CN2CCCC2)c(O)c(CN2CCCC2)c1 |  | 3.2 mg/kg | 
O=C(Nc1ccccc1)Nc1cc(CN2CCCC2)c(O)c(CN2CCCC2)c1 |  | 3.6 mg/kg | 
Cc1cccc(C)c1NC(=O)c1cc(CN2CCCC2)c(O)c(CN2CCCC2)c1 |  | 4.5 mg/kg | 
Cc1ccccc1C(=O)Nc1cc(CN2CCCC2)c(O)c(CN2CCCC2)c1 |  | 2.7 mg/kg | 
O=C(/C=C/c1ccccc1)Nc1cc(CN2CCCC2)c(O)c(CN2CCCC2)c1 |  | 14 mg/kg | Dose (Canis familiaris [6]): 8 mg/kg
